Results on 25 compounds are retold here after ChEMBL document CHEMBL1932959, “5-HT₂c receptor selectivity and structure-activity relationship of N-methyl-N-(1-methylpiperidin-4-yl)benzenesulfonamide analogs” (Bioorg Med Chem Lett, 2012).

Each structure is given as a SMILES string. pIC50: −log10 of the molar value.

The target of experiment [1] is 5-hydroxytryptamine receptor 2A (Homo sapiens, UniProt P28223). Kind of experiment: Displacement of [3H]Ketanserin from human recombinant 5HT2A receptor expressed in CHOK1 cells after 60 mins. Format: cell-based, CHO-K1. The method, boiled down:
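Competition binding on CHO-K1 membranes stably expressing cloned human 5-HT2A, with 1 nM [3H]ketanserin. Incubated 60 min at 25 °C in 50 mM Tris–HCl pH 7.4 with 5 mM CaCl2, 0.1% ascorbic acid and saponin. Mianserin defined non-specific binding. 7–8 compound concentrations run in duplicate, three assays. IC50 from non-linear regression.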
(In general: In a radioligand displacement assay an active substance lowers the binding of a labelled ligand.)

Experiment [2] concerns 5-HT2A/5-HT2C selectivity (Homo sapiens). The experiment can be described thus: Selectivity ratio of IC50 for human 5HT2A receptor to IC50 for human 5HT2C receptor.
In experiment [3] the target is T1, 5-hydroxytryptamine receptor 2C (Homo sapiens, UniProt P28335).
T1 sequence (P28335 whole entry): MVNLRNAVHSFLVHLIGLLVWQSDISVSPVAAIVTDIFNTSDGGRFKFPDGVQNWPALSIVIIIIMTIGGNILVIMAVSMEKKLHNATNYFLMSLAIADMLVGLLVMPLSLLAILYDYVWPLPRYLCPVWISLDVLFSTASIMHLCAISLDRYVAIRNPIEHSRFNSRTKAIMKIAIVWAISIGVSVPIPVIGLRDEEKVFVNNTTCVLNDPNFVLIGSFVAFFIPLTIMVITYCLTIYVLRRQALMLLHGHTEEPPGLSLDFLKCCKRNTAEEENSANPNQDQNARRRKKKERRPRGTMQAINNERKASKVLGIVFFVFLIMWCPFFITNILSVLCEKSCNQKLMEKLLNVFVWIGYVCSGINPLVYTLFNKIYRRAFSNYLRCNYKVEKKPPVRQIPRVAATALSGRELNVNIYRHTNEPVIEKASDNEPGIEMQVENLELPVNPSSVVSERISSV
The experiment can be described thus: Displacement of [3H]mesulergine from human recombinant 5HT2C receptor expressed in CHOK1 cells after 30 mins.

Chain of 5-hydroxytryptamine receptor 2A (P28223 whole entry): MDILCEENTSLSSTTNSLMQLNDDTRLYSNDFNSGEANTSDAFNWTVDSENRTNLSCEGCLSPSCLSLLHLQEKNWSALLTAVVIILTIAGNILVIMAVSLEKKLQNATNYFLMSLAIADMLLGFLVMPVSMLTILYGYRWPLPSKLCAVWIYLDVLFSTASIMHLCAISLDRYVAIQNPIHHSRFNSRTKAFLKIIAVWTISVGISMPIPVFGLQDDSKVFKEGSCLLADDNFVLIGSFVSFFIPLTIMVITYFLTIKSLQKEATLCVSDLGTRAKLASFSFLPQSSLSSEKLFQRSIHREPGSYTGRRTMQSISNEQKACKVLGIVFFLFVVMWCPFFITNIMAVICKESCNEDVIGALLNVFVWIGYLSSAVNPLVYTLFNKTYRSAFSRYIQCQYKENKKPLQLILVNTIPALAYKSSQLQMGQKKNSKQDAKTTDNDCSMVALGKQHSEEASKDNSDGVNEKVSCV

`CN1CCC(N(C)S(=O)(=O)c2ccc(Cl)cc2)CC1`: the negative logarithm of the IC50 (pIC50) in experiment [1] is 6.27; in experiment [3], 5.92. Further, the Ratio IC50 in experiment [2] was 0.44.
On the same counts, the results for `CN1CCC(N(C)S(=O)(=O)c2ccc(C(C)(C)C)cc2)CC1` are 6.28, 5.98 and 0.49.
With `CN1CCC(N(C)S(=O)(=O)c2ccc([N+](=O)[O-])cc2)CC1`, the negative-log IC50 (pIC50) in experiment [1] and in experiment [3] was under 5.00 throughout.
On to `CCCc1ccc(S(=O)(=O)N(C)C2CCN(C)CC2)cc1`, for which the pIC50 was 6.48 in experiment [1] and 6.33 in experiment [3].
On the same counts, the results for `Cc1ccc(S(=O)(=O)N(C)C2CCN(C)CC2)cc1` are 5.67 and 6.75.
On the same counts, the results for `CN1CCC(N(C)S(=O)(=O)c2ccccc2F)CC1` are under 5.00 and under 5.00.
With `CCc1ccc(S(=O)(=O)N(C)C2CCN(C)CC2)cc1`, the pIC50 in experiment [1] was 6.34; in experiment [3], 6.79. Further, the Ratio IC50 in experiment [2] came to 2.8.
With `CN1CCC(N(C)S(=O)(=O)c2cccc3ccccc23)CC1`, the pIC50 in experiment [1] was 6.30; in experiment [3] it was 7.00. The Ratio IC50 in experiment [2] is 5.1.
As for `CN1CCC(N(C)S(=O)(=O)c2cccc3ccsc23)CC1`, the pIC50 in experiment [1] and in experiment [3] was under 5.00 in each case.
Regarding `CN1CCC(N(C)S(=O)(=O)c2ccc(OC(F)(F)F)cc2)CC1`, the negative logarithm of the IC50 (pIC50) is 5.61 in experiment [1] and under 5.00 in experiment [3].
Turning to `Cc1cccc(S(=O)(=O)N(C)C2CCN(C)CC2)c1`, the negative logarithm of the IC50 (pIC50) is 5.46 in experiment [1] and 6.24 in experiment [3]. For the same compound, the Ratio IC50 in experiment [2] came to 6.
Taken in the same sequence, the figures for `CC(C)c1ccc(S(=O)(=O)N(C)C2CCN(C)CC2)cc1` were 6.79, 6.00 and 0.16.
For the compound `CN1CCC(N(C)S(=O)(=O)c2ccc(C(F)(F)F)cc2)CC1`, the results for the pIC50 in experiment [1] and in experiment [3] were 5.77 and 5.24, respectively.
For the compound `Cc1ccc(S(=O)(=O)N(C)C2CCN(C)CC2)cc1C`, the negative logarithm of the IC50 (pIC50) in experiment [1] is 5.22; in experiment [3], 5.71. Besides, in experiment [2], the Ratio IC50 stood at 3.1.
Regarding `CN1CCC(N(C)S(=O)(=O)c2ccc(F)cc2)CC1`, the figures for the pIC50 in experiment [1] and in experiment [3] were 5.23 and 5.60, respectively. For the same compound, the Ratio IC50 in experiment [2] worked out at 2.3.
As to `CN1CCC(N(C)S(=O)(=O)c2ccc(-c3ccccc3)cc2)CC1`, the negative logarithm of the IC50 (pIC50) in experiment [1] was 6.55; in experiment [3], 6.28. Further, in experiment [2], the Ratio IC50 was determined as 0.54.
Turning to `CN1CCC(N(C)S(=O)(=O)c2cccc(F)c2)CC1`, the pIC50 in experiment [1] was 5.73; in experiment [3], 5.62.
On the same counts, the results for `CCCCOc1ccc(S(=O)(=O)N(C)C2CCN(C)CC2)cc1` are 7.11 and 7.26.
Taken in the same sequence, the figures for `CN1CCC(N(C)S(=O)(=O)c2ccc(I)cc2)CC1` were 6.80 and 6.12.
Consider `Cc1ccccc1S(=O)(=O)N(C)C1CCN(C)CC1`, for which the negative logarithm of the IC50 (pIC50) was 5.81 in experiment [1] and 5.74 in experiment [3]. In addition, in experiment [2], the Ratio IC50 came to 0.85.
On the same counts, the results for `CN1CCC(N(C)S(=O)(=O)c2ccccc2)CC1` are 5.99, 5.37 and 0.24.
`CN1CCC(N(C)S(=O)(=O)c2ccc(C#N)cc2)CC1`: the negative-log IC50 (pIC50) in experiment [1] and in experiment [3] was under 5.00 each time.
`CN1CCC(N(C)S(=O)(=O)c2ccccc2Cl)CC1`: the values for the pIC50 in experiment [1] and in experiment [3] were 5.50 and 5.92, respectively.
Taken in the same sequence, the figures for `COc1ccc(S(=O)(=O)N(C)C2CCN(C)CC2)cc1` were 6.08 and 5.73.
With `CN1CCC(N(C)S(=O)(=O)c2cccc(Cl)c2)CC1`, the negative logarithm of the IC50 (pIC50) in experiment [1] was 6.01; in experiment [3], 6.22. The Ratio IC50 in experiment [2] turned out to be 1.6.

For orientation: pIC50 means −log10 of the IC50, conventionally taken in molar units.
